The text below walks through data of PubChem BioAssay AID821 (SRMLSC, 2007).

A short description of the experiment: LL 47 lung fibroblast growth inhibition, concentration-response, selectivity test for endothelial growth inhibitor program, cellular, luminescent ATP readout (AID 821).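 Also: 100% = median of untreated cell-only wells and 0% = no luminescence.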 To be noted: LL 47 lung fibroblast viability, ATP luminescence; at 20 µM (top of the series). A digest of the protocol:
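Material – LL 47 human lung fibroblasts · Input – 1,150 cells/well · Doses – compound concentration series from 0.039 to 20 µM, 0.2% DMSO · Timing – 72 h exposure, 37 °C · Detection – CellTiter-Glo luminescence · Read-out basis – percent viability relative to untreated wells, EC50 via 4-parameter fit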

Calls of active or inactive are those of the source.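 The calls were made as follows: active = compounds whose fitted half-maximal concentration for reducing fibroblast viability is 100 µM or lower; inactive = the rest.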

For the molecule `Cc1cc(C)n(-c2nc(Nc3ccccc3C)nc(-n3nc(C)cc3C)n2)n1`, the viability (as a rule, a read-out of living cells in per cent, often relative to untreated cells) was 97.1% (inactive).
The same measure for `O=C1C2=C(NC(=S)NC2c2ccc(Cl)cc2)NC(c2ccc(Cl)cc2)N1c1ccc(Cl)cc1` (stereo not drawn): 99.2% (inactive); for `CCOc1cc(/C=N\NC(=O)Cn2nc([N+](=O)[O-])cc2C)ccc1OCc1cccc2ccccc12`: 89.7% (inactive); for `COC(=O)c1c(C)n(-c2ccc(OC)cc2)c2ccc(O)cc12`: 87.7% (inactive).
The same measure for `Cc1cc2nc(C3CCN(CC4COc5ccccc5O4)CC3)[nH]c2cc1C` (stereo not drawn): 88.5% (inactive); for `COc1ccc(NC(=O)c2cc3n(n2)C(C(F)(F)F)CC(c2ccc(OC)cc2)N3)cc1` (stereo not drawn): 96.4% (inactive).
The same measure for `CCOc1cc(/C=C\c2[nH]c(=O)[nH]c(=O)c2[N+](=O)[O-])ccc1OC(C)CC` (stereo not drawn): 90.9% (inactive); for `Cc1ccc(NC(=O)C(C)N2C(=O)c3ccccc3C2=O)cc1` (stereo not drawn): 107% (inactive); for `CCOC(=O)c1c(NC(=O)COc2ncnc3sccc23)sc2c1CCC2`: 83.6% (inactive).
For the molecule `Cn1c(=O)c2c(ncn2CC(=O)Nc2nc(-c3ccccc3Cl)cs2)n(C)c1=O`, the viability was 110% (inactive).
On to `N#C/C(=C/c1ccc(N2CCCCCC2)o1)c1ccc(Cl)cc1`, for which the viability is 100% (inactive).
Regarding `Cc1cc(C(=O)OC(C)C(=O)Nc2cccc(S(=O)(=O)N3CCOCC3)c2)c(C)o1` (stereo not drawn), the viability was 105% (inactive).
The value for `OC(COc1ccc(Cl)c2ccccc12)CN1CCN(c2ccccn2)CC1` (stereo not drawn) was 109% (inactive); that for `CC(/C=N/n1cnnc1)=C\c1ccccc1` was 109% (inactive).
The value for `CCCCCCn1c(C)nc2c(c1=O)c1nc3ccccc3nc1n2/N=C/c1ccco1` was 111% (inactive); that for `Cc1ccc(N=Nc2c(C)[nH][nH]c2=O)c(C)c1` was 97.6% (inactive).
The same measure for `C=C(C)COc1ccc(-c2n[nH]c(C)c2Oc2ccccc2OC)c(O)c1`: 94.7% (inactive); for `CCOC(=O)N1CCc2c(sc(NC(=O)c3ccc(S(=O)(=O)N4CCCC4)cc3)c2C#N)C1`: 81.6% (inactive).
In the case of `Cc1cc(C)cc(OC(=O)CS(=O)c2ccc(C(F)(F)F)cc2[N+](=O)[O-])c1` (stereo not drawn), the viability is 98.3% (inactive).
Regarding `O=C(CSc1ccc2c(c1)OCCO2)Nc1ccc(Cl)cn1`, the viability is 94.9% (inactive).
The value for `O=Cc1ccc(Sc2nnc(-c3ccccc3)o2)c([N+](=O)[O-])c1` was 89.9% (inactive); that for `O=C(Nc1ccc2nn(-c3ccccc3)nc2c1)c1ccc2c(c1)OCCO2` was 105% (inactive).
The value for `Cc1cccc2c1N(CCCOc1ccc(C(C)(C)C)cc1)C(=O)C2=O` was 92.2% (inactive).
The same measure for `CCOc1ccc(Nc2oc(-c3ccc(Cl)cc3)nc2C#N)cc1`: 106% (inactive).
As for `Cc1cc(/C=N/n2cnnc2)c(C)n1-c1ccc(OCc2ccc(Cl)cc2Cl)cc1`, the viability was 86.5% (inactive).
The same measure for `CC(=O)n1cc(-c2ccncc2)c2ccccc21`: 98.4% (inactive); for `CCCn1c(Nc2nc3ccccc3n2C)nc2ccccc21`: 102% (inactive).
In the case of `Cc1ccc(-c2nc3cccnc3o2)cc1NC(=O)COc1ccc(C(C)(C)C)cc1`, the viability is 99.4% (inactive).
The same measure for `COc1ccc2cc3cc(C(=O)NCCc4ccc(OC)c(OC)c4)oc3nc2c1`: 109% (inactive); for `Cn1nc(C(C)(C)C)cc1C(=O)NCc1ccc(N2CCCC2=O)cc1`: 107% (inactive).
Take `COc1ccc2nc3oc(C(=O)N4CCN(c5ccccc5F)CC4)cc3cc2c1`: the viability was 108% (inactive).
The same measure for `Cc1ccc(/C=C/C(=O)c2ccccc2)cc1`: 85.6% (inactive); for `CC[n+]1cc(-c2ccccc2)nc(N2CCOCC2)n1`: 99.9% (inactive).
Consider `CCCCCCn1c(N2CCN(c3ccccc3)CC2)nc2c1c(=O)n(C)c(=O)n2C`, for which the viability was 101% (inactive).
Take `O=C(Cn1cc(C(=O)c2ccccc2F)c2ccccc21)NCc1ccco1`: the viability was 104% (inactive).
The same measure for `OC1(Cc2ccn[nH]2)CCCCC1`: 105% (inactive).
Regarding `CCOC(=O)N1CCN(C(=O)c2nn(-c3ccc(C)cc3)c(=O)c3c2c2ccccc2n3C)CC1`, the viability was 100% (inactive).
As for `CC(C)OC(=O)NCCOC(=O)Nc1cccc(Cl)c1`, the viability is 103% (inactive).
For `COc1ccc2cc3cc(C(=O)Nc4ccc5c(c4)OCO5)oc3nc2c1`, the viability is 88.3% (inactive).
On to `CCOc1cc(C(=O)CSc2nnc(CNc3ccc(Cl)cc3)o2)ccc1NC(=O)CC`, for which the viability is 96% (inactive).
The value for `COc1ccc(C(c2sc3ncnn3c2O)N2CC(C)OC(C)C2)cc1OC` (stereo not drawn) was 98.1% (inactive).
On to `Cc1nc2ccccc2n1CCc1nc2c3ccccc3nc(SCC(=O)NCc3ccco3)n2n1`, for which the viability was 101% (inactive).
The same measure for `Cc1nc2c(C(=O)NCCC(C)C)c[nH]n2c(=O)c1Cc1ccccc1F`: 99.7% (inactive); for `c1ccc2c(c1)oc1c(NCCCN3CCOCC3)ncnc12`: 95.2% (inactive).
On to `CCCc1nc(SCC(=O)N2CCC(Cc3ccccc3)CC2)c2c(=O)n(C)c(=O)n(C)c2n1`, for which the viability is 106% (inactive).
The same measure for `COc1cc2cc(C(c3nnnn3C3CCCC3)N3CCc4ccccc43)c(=O)[nH]c2cc1OC` (stereo not drawn): 92.9% (inactive).
As for `COc1ccc(OC)c(-n2nnnc2SCC(=O)Nc2ccc3c(c2)OCCO3)c1`, the viability was 103% (inactive).
Regarding `O=C(CN1CCN(S(=O)(=O)c2ccc(F)cc2)CC1)Nc1ccc2c(c1)OCO2`, the viability is 104% (inactive).
The value for `Oc1ccccc1NCC(O)Cn1ccc2ccccc21` (stereo not drawn) was 98.6% (inactive); that for `COc1ccc(-c2cc(C(=O)Nc3cc(C)n(Cc4ccc(Cl)cc4)n3)no2)cc1OC` was 102% (inactive); that for `CCn1c(SCC(N)=O)nnc1-c1ccc2[nH]c(C)c(C)c2c1` was 99.8% (inactive).
The value for `COc1cccc(-c2cc(C(=O)Nc3cc(C)n(Cc4ccc(Cl)cc4)n3)no2)c1` was 92% (inactive); that for `CCc1cc(-c2n[nH]c(C)c2Oc2ccc(C(C)C)cc2)c(O)cc1O` was 85.5% (inactive).
As for `COc1ccc(CNC(=O)c2cc3c(C)nc4ccccc4c3o2)c(OC)c1`, the viability was 88.7% (inactive).
The same measure for `COc1ccccc1OCC(=O)Nc1cccc(-c2nc3ccccc3o2)c1`: 99% (inactive); for `CCCCc1ccc(Nc2nc(CCC)cc(=O)[nH]2)cc1`: 91% (inactive); for `Cc1ccc2c(c1)c1c(n2CC(O)Cn2c(C)nc3ccccc32)CCCC1` (stereo not drawn): 95.1% (inactive).
As for `O=C(CCC1COc2ccccc2O1)Nc1ccc(Cl)cn1` (stereo not drawn), the viability is 95.5% (inactive).
`CCOc1ccc(-c2nn3c(-c4ccccc4)nnc3s2)cc1`: the viability is 113% (inactive).
As to `COC(=O)c1ccc2c(=O)n(Cc3ccco3)c(SCC(=O)Nc3ccccc3Cl)nc2c1`, the viability was 104% (inactive).
The same measure for `CCCCOc1ccc(C(=O)OC2CC(C)N(C)CC2C)cc1` (stereo not drawn): 96.4% (inactive); for `Cc1sc2nc(SCC(=O)NCc3ccco3)n(Cc3ccccc3)c(=O)c2c1C`: 98.4% (inactive); for `CCOc1cc(N2CCOCC2)c(OCC)cc1NC(=O)COc1ncnc2ccc(Br)cc12`: 100% (inactive).
The value for `CCCCCCn1c(O)c(C=NC2CCCCC2N)c(=O)[nH]c1=O` (stereo not drawn) was 113% (inactive); that for `O=C(CSc1nnc(-c2cc(-c3cccs3)nc3ccccc23)o1)NC1CCCCC1` was 98.4% (inactive).
Consider `Cc1cc(N2CCCCC2)nc2ccc(NC(=O)c3ccc(Br)o3)cc12`, for which the viability is 94.4% (inactive).
The value for `CCOC(=O)c1cnc(-n2nc(C)cc2C)nc1NCc1ccc2c(c1)OCO2` was 96.5% (inactive).
With `CN1C(=O)C(O)(CC(=O)c2cccc(-n3cccc3)c2)c2ccccc21` (stereo not drawn), the viability is 93.7% (inactive).
The same measure for `Cc1cccc(Nc2nc(NCc3ccco3)nc(N3CCOCC3)n2)c1`: 80.4% (inactive).
The same measure for `Cc1cccnc1Nc1nc(-c2ccc(O)cc2O)cs1`: 94.8% (inactive); for `CC(=O)Oc1ccc(N2C(=O)C3C(C2=O)C2(C)C=CC3(C)O2)cc1` (stereo not drawn): 103% (inactive).
In the case of `COC(=O)C1=C(O)/C(=C\c2ccc(CNC(=O)C(=O)Nc3ccc(C)c(C)c3)o2)N=C1C`, the viability is 101% (inactive).
The value for `Cc1ccccc1NC(=O)CSC(N)=O` was 110% (inactive); that for `CC(C)(C)C1CC=C2C(C#N)=C(N)C(C#N)(C#N)C(c3cccs3)C2C1` (stereo not drawn) was 94.4% (inactive); that for `CC(=O)c1c(C)[nH]c(C(=O)CSc2nnc(-c3ccccc3)n2Cc2ccc3c(c2)OCO3)c1C` was 94.2% (inactive).
The same measure for `Nc1c(C(=O)Nc2ccc3c(c2)OCCO3)nnn1CCc1ccccc1`: 82.1% (inactive); for `COc1ccccc1C1CC(c2c(-c3ccccc3)c3cc(Cl)ccc3[nH]c2=O)=NN1S(C)(=O)=O` (stereo not drawn): 83.6% (inactive); for `Cn1c(=O)cc(SCC(=O)NCC2COc3ccccc3O2)c2ccccc21` (stereo not drawn): 104% (inactive).
The value for `COC(=O)c1cc(COc2ccc3c(c2)oc(=O)c2ccccc23)c(C)o1` was 120% (inactive); that for `O=C(Nc1nnc(-c2ccc3c(c2)OCCO3)o1)c1ccc(Cc2ccccc2)cc1` was 97.9% (inactive); that for `O=C(Nc1ccc2c(c1)CCC2)c1cnn2c1NC(c1ccco1)CC2C(F)(F)F` (stereo not drawn) was 83.8% (inactive).
Take `Cc1cc(NC(=O)CSc2nc(C(C)C)nc3sc4c(c23)CCCC4)no1`: the viability is 93.6% (inactive).
Take `COc1ccc2cc3cc(C(=O)Nc4ccc5c(c4)OCCO5)oc3nc2c1`: the viability is 98.4% (inactive).
